The results in this text go back to ChEMBL document CHEMBL2375351, “Degradation of MAC13243 and studies of the interaction of resulting thiourea compounds with the lipoprotein targeting chaperone LolA” (Bioorg Med Chem Lett, 2013).

Usually MIC stands for the least concentration at which growth counts as inhibited. What is called half-life is the time needed for the level to fall by half in the phase considered. The term Kd denotes a measure of binding affinity in units of concentration.

Series [1] deals with Bacillus subtilis. The experiment in a line: Antibacterial activity against Bacillus subtilis 168 assessed as growth inhibition after 16 hrs. The format is functional. The note with it: subsp. subtilis str. 168, 16 h. In a few lines: (§1)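 Broth microdilution in liquid LB with B. subtilis 168 or P. aeruginosa PAO1. Overnight cultures were diluted 1:100, grown to OD600 0.4, then diluted 1:100,000 into serially diluted compound (1–256 µg/mL). Plates were incubated 16 h at 37 °C, static, except B. subtilis, which was shaken at 250 rpm. MIC is the lowest concentration giving OD600 below 0.05.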

The test system of series [2] is Escherichia coli. The experiment in a line: Antibacterial activity against Escherichia coli MG1655 overexpressing lolA assessed as growth inhibition after 16 hrs. The format is functional. As to conditions: MG1655, 16 h.
The subject of series [3] is Pseudomonas aeruginosa. The experiment in a line: Antibacterial activity against Pseudomonas aeruginosa PAO1 assessed as growth inhibition after 16 hrs. Format: functional. The note with it: PAO1, 16 h. In a few lines:
as §1

The nature of series [4]: Half life of the compound in DMSO at 250 uM measured up to 48 hrs by reverse phase HPLC analysis. Format: physicochemical. An outline of the steps: (§2)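 Compound at 250 µM final was incubated in DMSO, H2O, 50 mM acetate buffer (pH 4) or 50 mM citrate buffer (pH 11). Samples were analysed over time by reverse phase C18 HPLC using a 10 min gradient of 0.1% TFA water to acetonitrile, with detection at 270 nm. Parent peak areas were plotted against time and fit to exponential decay.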

Series [5] deals with Escherichia coli. The experiment in a line: Potency index, ratio of MIC for Escherichia coli EB2120 conditional lolA strain with lolA deletion and complementing copy placed at araBAD locus in presence of 0.2% arabinose to MIC in presence of 0.00002% of arabinose. Format: functional.
Series [6] in a line: Binding affinity to Escherichia coli LolA.
The nature of series [7]: Half life of the compound in acetate buffer at pH 4 at 250 uM measured up to 48 hrs by reverse phase HPLC analysis. Format: physicochemical. An outline of the steps: as §2
The nature of series [8]: Half life of the compound in citrate buffer at pH 11 at 250 uM measured up to 48 hrs by reverse phase HPLC analysis. Format: physicochemical. In a few lines:
as §2

In series [9] the test system is Escherichia coli. The experiment in a line: Potency index, ratio of MIC for Escherichia coli AG1 overexpressing lolA to MIC for lolA-deficient Escherichia coli AG1. The format is functional.
The nature of series [10]: Half life of the compound in water at 250 uM measured up to 48 hrs by reverse phase HPLC analysis. The format is physicochemical. An outline of the steps:
as §2

Series [11] concerns Escherichia coli. The experiment in a line: Binding affinity to LolA in Escherichia coli EB68 assessed as change in cell shape from rod to sphere at 10 ug/mL measured every 1 hr for 4 hrs by phase contrast microscopic analysis. An outline of the steps: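 E. coli EB68 (MG1655) was subcultured 1:100 into LB and grown to OD600 ~0.5, then washed once in fresh medium. Cells were resuspended in LB with compound at 10 µg/mL, placed on poly-lysine-treated slides and examined by phase contrast light microscopy at 1 h intervals for rod-to-sphere shape change.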

Series [12] deals with Escherichia coli. The experiment in a line: Antibacterial activity against Escherichia coli EB2120 conditional lolA strain with lolA deletion and complementing copy placed at araBAD locus at 1 to 256 ug/mL after 18 hrs in presence of 0.00002 to 0.2% of arabinose. Format: functional, organism-based. In a few lines:
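Conditional lolA strain EB2120 (chromosomal lolA deleted, complementing copy at araBAD under arabinose control), grown to OD600 ~0.4–0.5. […] Fold sensitization is the MIC under LolA depletion relative to the fully complemented 0.2% arabinose condition.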

Series [13] is described as follows: Binding affinity to recombinant Escherichia coli LolA by STDD NMR spectra analysis.
The test system of series [14] is Escherichia coli. The experiment in a line: Potency index, ratio of MAC13243 MIC to compound MIC for Escherichia coli MG1655 overexpressing lolA. Format: functional.

Converted amounts (≈) assume the structure as drawn. The source made the active and inactive calls.

For the molecule `N=C(N)SCCCc1ccc(Cl)cc1`, the minimal inhibitory concentration (MIC) in series [1] is greater than 256 µg/mL; in series [2], greater than 256 µg/mL; in series [3] it was 128 µg/mL (≈ 560 µM).

Regarding `COc1ccc(CCN2CN=C(SCc3ccc(Cl)cc3)NC2)cc1OC`, the half-life at 250 µM in series [4] is 257 h; in series [7], 4 h; in series [8], 59 h; in series [10], 13 h. For the same molecule, the Ratio is 32 in series [5] and 16 in [9]. The figures for the minimum inhibitory concentration (MIC) in series [1], in series [2] and in [3] were 256 µg/mL (≈ 631 µM), 8 µg/mL (≈ 19.7 µM) and 32 µg/mL (≈ 78.8 µM), respectively. Further, the Kd in series [6] worked out at 8 µM. Also, the outcome in series [11] was Active.

`N=C(N)NCc1ccc(Cl)cc1`: the MIC in [1] is greater than 256 µg/mL; in series [2], 256 µg/mL (≈ 1390 µM); in series [3] it was 128 µg/mL (≈ 697 µM).

Turning to `N=C(N)Sc1ccc(Cl)cc1`, the figures for the minimal inhibitory concentration (MIC) in [1], in series [2] and in series [3] were 4 µg/mL (≈ 21.4 µM), greater than 256 µg/mL and 64 µg/mL (≈ 343 µM), respectively.

As to `N=C(N)SCc1cccc(Cl)c1`, the MIC in series [1] is greater than 256 µg/mL; in series [2], 64 µg/mL (≈ 319 µM); in [3], greater than 256 µg/mL.

For `Oc1cc(Cl)ccc1Oc1ccc(Cl)cc1Cl`, the outcome in series [12] was inactive.

Turning to `N=C(N)SCc1ccccc1` [BENZYL CARBAMIMIDOTHIOATE], the minimum inhibitory concentration (MIC) in series [1] was greater than 256 µg/mL; in series [2], 64 µg/mL (≈ 385 µM); in series [3], 32 µg/mL (≈ 192 µM).

For the molecule `COc1ccc(CCN)cc1OC`, the MIC in series [2] is greater than 256 µg/mL.

On to `N=C(N)c1ccc(Cl)cc1`, for which the minimal inhibitory concentration (MIC) in series [1] is 4 µg/mL (≈ 25.9 µM); in [2], greater than 256 µg/mL; in [3] it was 64 µg/mL (≈ 414 µM).

In the case of `N=C(N)SCc1ccc(I)cc1`, the results for the MIC in series [1], in [2] and in series [3] were greater than 256 µg/mL, 16 µg/mL (≈ 54.8 µM) and 32 µg/mL (≈ 110 µM), respectively.

In the case of `COc1ccc(CSC(=N)N)cc1`, the results for the MIC in series [1], in series [2] and in series [3] were greater than 256 µg/mL, greater than 256 µg/mL and 32 µg/mL (≈ 163 µM), respectively.

With `N=C(N)SCc1ccc([N+](=O)[O-])cc1`, the minimal inhibitory concentration (MIC) in series [1] is greater than 256 µg/mL; in [2], 32 µg/mL (≈ 151 µM); in [3], 64 µg/mL (≈ 303 µM).

For `N=C(N)CCc1ccc(Cl)cc1`, the figures for the MIC in series [1], in [2] and in series [3] were greater than 256 µg/mL, greater than 256 µg/mL and 128 µg/mL (≈ 701 µM), respectively.

Take `CC1(C)S[C@@H]2[C@H](NC(=O)[C@H](N)c3ccccc3)C(=O)N2[C@H]1C(=O)O`: the result in [12] was inactive.

As to `N=C(N)SCc1ccc(Cl)cc1`, the Ratio in [5] worked out at 32; in series [14], 4; in series [9] it was 16. Besides, the MIC in series [1] is greater than 256 µg/mL; in series [2], 2 µg/mL (≈ 9.97 µM); in series [3] it was 16 µg/mL (≈ 79.7 µM). The Kd in [13] was 150 µM.

Take `COc1cc(Cc2cnc(N)nc2N)cc(OC)c1OC`: in [12], the result was inactive.

As to `CN[C@@H]1[C@H](O)[C@H](NC)[C@H]2O[C@@]3(O)C(=O)C[C@@H](C)O[C@H]3O[C@@H]2[C@H]1O`, the result in [12] was inactive.

For `N=C(N)SCc1ccc(F)cc1`, the results for the minimum inhibitory concentration (MIC) in [1], in series [2] and in series [3] were greater than 256 µg/mL, 16 µg/mL (≈ 86.8 µM) and 16 µg/mL (≈ 86.8 µM), respectively.

As for `N=C(N)OCc1ccc(Cl)cc1`, the minimum inhibitory concentration (MIC) was greater than 256 µg/mL in [1], 32 µg/mL (≈ 173 µM) in [2] and 32 µg/mL (≈ 173 µM) in [3].

On to `N=C(N)CSCc1ccc(Cl)cc1`, for which the minimum inhibitory concentration (MIC) in [1] is greater than 256 µg/mL; in [2], greater than 256 µg/mL; in [3], 128 µg/mL (≈ 596 µM).

As for `CN(C)[C@@H]1C(O)=C(C(N)=O)C(=O)[C@@]2(O)C(O)=C3C(=O)c4c(O)cccc4[C@@](C)(O)[C@H]3C[C@@H]12`, in series [12], the result was inactive.

On to `N=C(N)SCCc1ccc(Cl)cc1`, for which the minimum inhibitory concentration (MIC) in [1] is greater than 256 µg/mL; in series [2], greater than 256 µg/mL; in series [3], 128 µg/mL (≈ 596 µM).

Turning to `CCn1cc(C(=O)O)c(=O)c2cc(F)c(N3CCNCC3)cc21`, the result in series [12] was inactive.

As for `C/N=C(\NC)SCc1ccc(Cl)c(Cl)c1`, the minimum inhibitory concentration (MIC) in series [1] is greater than 256 µg/mL; in [2], 256 µg/mL (≈ 973 µM); in [3], 256 µg/mL (≈ 973 µM).

Turning to `N=C(N)SCc1ccc(Br)cc1`, the MIC in series [1] was greater than 256 µg/mL; in series [2], 4 µg/mL (≈ 16.3 µM); in series [3] it was 16 µg/mL (≈ 65.3 µM).

`N=C(N)SCc1ccccc1Cl`: the values for the MIC in [1], in [2] and in [3] were greater than 256 µg/mL, 16 µg/mL (≈ 79.7 µM) and 64 µg/mL (≈ 319 µM), respectively.

On to `N=C(N)SCc1ccc(Cl)cc1Cl`, for which the minimum inhibitory concentration (MIC) in series [1] is greater than 256 µg/mL; in [2] it was 1 µg/mL (≈ 4.25 µM); in series [3] it was 32 µg/mL (≈ 136 µM).

Regarding `CO[C@H]1/C=C/O[C@@]2(C)Oc3c(C)c(O)c4c(O)c(c(/C=N/N5CCN(C)CC5)c(O)c4c3C2=O)NC(=O)/C(C)=C\C=C\[C@H](C)[C@H](O)[C@@H](C)[C@@H](O)[C@@H](C)[C@H](OC(C)=O)[C@@H]1C`, in series [12], the outcome was inactive.

As to `N=C(N)SCc1ccc(Cl)c(Cl)c1`, the Ratio in series [5] is on record as 32; in series [9] it was 16. Moreover, the values for the MIC in series [1], in [2] and in [3] were greater than 256 µg/mL, 2 µg/mL (≈ 8.51 µM) and 16 µg/mL (≈ 68 µM), respectively. In addition, the Kd in series [13] amounted to 200 µM. The result in series [11] was Active.

Turning to `C[C@@H]1O[C@@H]1P(=O)(O)O` [FOSFOMYCIN], in series [5], the Ratio amounted to 16.
